Assay results reported in EPA's CvTdb concentration-time database.

Columns and labels:
Rat [1] = experiment: concentration in plasma after dosing; settings: 1 h; dosed: Wyeth-14643; 2.0 mg/kg; iv; Male; Sprague-Dawley
Rat [2] = experiment: concentration in plasma after dosing; settings: dosed: Wyeth-14643, 2.0 mg/kg, oral, Male, Sprague-Dawley
Rat [3] = experiment: concentration in plasma after dosing; settings: dosed: Wyeth-14643, 2.0 mg/kg, iv, Male, Sprague-Dawley
Rat [4] = experiment: concentration in plasma after dosing; settings: 1 h; dosed: Wyeth-14643; 2.0 mg/kg; iv; Male; Sprague-Dawley; remark: listed apart in the source
Rat [5] = experiment: concentration in plasma after dosing; settings: 1 h; dosed: Bis 2-Chloroethoxy Methane; 20 mg/kg; iv; Male; F344
Rat [6] = experiment: concentration in liver after dosing; settings: 1 h; dosed: Bis 2-Chloroethoxy Methane; 20 mg/kg; iv; Male; F344
Rat [7] = experiment: concentration in plasma after dosing; settings: 3 h; dosed: Bis 2-Chloroethoxy Methane; 20 mg/kg; iv; Male; F344
Rat [8] = experiment: concentration in plasma after dosing; settings: dosed: Bis 2-Chloroethoxy Methane, 40 mg/kg, iv, Male, Harlan Sprague Dawley
Rat [9] = experiment: concentration in plasma after dosing; settings: dosed: Fluorotelomer alcohol 8+2, 40 mg/kg, iv, Male, F344
Rat [10] = experiment: concentration in plasma after dosing; settings: dosed: Fluorotelomer alcohol 8+2, 12 mg/kg, iv, Male, F344
Rat [11] = experiment: concentration in kidney after dosing; settings: 3 h; dosed: Fluorotelomer alcohol 8+2; 24 mg/kg; oral; Male; Harlan Sprague Dawley
Rat [12] = experiment: concentration in kidney after dosing; settings: 6 h; dosed: Fluorotelomer alcohol 8+2; 80 mg/kg; oral; Female; Harlan Sprague Dawley
Rat [13] = experiment: concentration in brain after dosing; settings: 1 h; dosed: Fluorotelomer alcohol 8+2; 80 mg/kg; oral; Female; Harlan Sprague Dawley
Rat [14] = experiment: concentration in plasma after dosing; settings: dosed: Fluorotelomer alcohol 8+2, 12 mg/kg, oral, Male, Harlan Sprague Dawley
Rat [15] = experiment: concentration in plasma after dosing; settings: 20 min; dosed: Di-n-butyl phthalate; 50 mg/kg; oral; Male; Sprague-Dawley
Rat [16] = experiment: concentration in plasma after dosing; settings: 3 h; dosed: Di-n-butyl phthalate; 20 mg/kg; iv; Male; Sprague-Dawley
Rat [17] = experiment: concentration in kidney after dosing; settings: 3360 h; dosed: Perfluorodecanoic acid; 10 mg/kg; oral; Female; Harlan Sprague Dawley
Rat [18] = experiment: concentration in liver after dosing; settings: 1848 h; dosed: Perfluorodecanoic acid; 10 mg/kg; oral; Female; Harlan Sprague Dawley
Rat [19] = experiment: concentration in plasma after dosing; settings: 12 h; dosed: Primidone; 80 mg/kg; oral; Female; Harlan Sprague-Dawley
Rat [20] = experiment: concentration in thymus after dosing; settings: 10 h; dosed: Thiodiglycolic Acid; 20 mg/kg; iv; Male; F344
Rat [21] = experiment: concentration in liver after dosing; settings: 1 h; dosed: Thiodiglycolic Acid; 20 mg/kg; iv; Male; Harlan Sprague Dawley
Rat [22] = experiment: concentration in thymus after dosing; settings: 20 min; dosed: Thiodiglycolic Acid; 20 mg/kg; iv; Female; F344
Rat [23] = experiment: concentration in liver after dosing; settings: 40 min; dosed: Thiodiglycolic Acid; 20 mg/kg; iv; Male; Harlan Sprague Dawley
Rat [24] = experiment: concentration in liver after dosing; settings: 6.667 h; dosed: Thiodiglycolic Acid; 20 mg/kg; iv; Female; Harlan Sprague Dawley
Rat [25] = experiment: concentration in plasma after dosing; settings: 10 min; dosed: Thiodiglycolic Acid; 20 mg/kg; iv; Male; F344
Rat [26] = experiment: concentration in heart after dosing; settings: 3 h; dosed: Thiodiglycolic Acid; 20 mg/kg; iv; Female; Harlan Sprague Dawley
Rat [27] = experiment: concentration in liver after dosing; settings: 4 h; dosed: Thiodiglycolic Acid; 20 mg/kg; iv; Female; Harlan Sprague Dawley
Rat [28] = experiment: concentration in plasma after dosing; settings: dosed: dichloroacetic acid, 10 mg/kg, oral, Male, Harlan Sprague Dawley
human = experiment: amount in urine after dosing (mg cumulative excretion); settings: dosed: trichloroethylene, inhalation, duration: 8 hr
Summary of the method: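 A PubMed search, classifier screening and manual review identified published in vivo toxicokinetic studies, which together with two structured collections supplied concentration-versus-time and amount-versus-time points. Points were mostly digitised from plot screenshots with WebPlotDigitizer, otherwise copied from tables. Dose, route, subject details and medium were hand-curated from each paper, and sampling and analytical methods are those of the sources, often unreported.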

Cc1cccc(Nc2cc(Cl)nc(SCC(=O)O)n2)c1C
Settings | concentration in plasma [ng/mL]
Rat [1] | 2380
Rat [4] | 2190

concentration in plasma [ng/mL]
Settings | 0.5 h | 1 h | 3 h | 6 h
Rat [2] | – | 904 | – | 200
Rat [3] | 5100 | – | 342 | –

ClCCOCOCCCl [Bis 2-Chloroethoxy Methane]
Settings | concentration in liver [ng/g] | concentration in plasma [ng/mL]
Rat [5] | – | 1320
Rat [6] | 2070 | –
Rat [7] | – | 90.6

Rat [8]
Settings | concentration in plasma [ng/mL]
6.667 h | 40.1
20 min | 9720

OCCC(F)(F)C(F)(F)C(F)(F)C(F)(F)C(F)(F)C(F)(F)C(F)(F)C(F)(F)F [Fluorotelomer alcohol 8+2]
Settings | concentration in plasma [ng/mL]
Rat [9], 0.5 h | 5950
Rat [9], 9 h | 68
Rat [10], 3 h | 125
Rat [10], 5 min | 3710
Rat [14], 0.75 h | 318
Rat [14], 12 h | 6.78

Settings | concentration in brain [ng/g] | concentration in kidney [ng/g]
Rat [11] | – | 985
Rat [12] | – | 905
Rat [13] | 4990 | –

CCCCOC(=O)c1ccccc1C(=O)O [Mono-n-butyl phthalate]
Settings | concentration in plasma [ng/mL]
Rat [15] | 16800
Rat [16] | 1640

O=C(O)C(F)(F)C(F)(F)C(F)(F)C(F)(F)C(F)(F)C(F)(F)C(F)(F)C(F)(F)C(F)(F)F [Perfluorodecanoic acid]
Settings | concentration in kidney [ng/g] | concentration in liver [ng/g]
Rat [17] | 2910 | –
Rat [18] | – | 26000

CCC1(c2ccccc2)C(=O)NC(=O)NC1=O [Phenobarbital]
Settings | concentration in plasma [ng/mL]
Rat [19] | 5830

O=C(O)CSCC(=O)O [Thiodiglycolic Acid]
Settings | concentration in heart [ng/g] | concentration in liver [ng/g] | concentration in plasma [ng/mL] | concentration in thymus [ng/g]
Rat [20] | – | – | – | 477
Rat [21] | – | 162000 | – | –
Rat [22] | – | – | – | 5640
Rat [23] | – | 176000 | – | –
Rat [24] | – | 7100 | – | –
Rat [25] | – | – | 34600 | –
Rat [26] | 558 | – | – | –
Rat [27] | – | 7460 | – | –

O=C(O)C(Cl)Cl [dichloroacetic acid]
Rat [28]
Settings | concentration in plasma [ng/mL]
0.5 h | 274
2 min | 405

O=C(O)C(Cl)(Cl)Cl [trichloroacetic acid]
human
Settings | amount in urine
7.504 h, 97 ppm | 6.26
7.706 h, 97 ppm | 3.69
10.24 h, 54 ppm | 5.68
11.01 h, 54 ppm | 9.23
23.46 h, 97 ppm | 32.7
23.84 h, 97 ppm | 36.5
24.26 h, 54 ppm | 25.8
24.54 h, 54 ppm | 30.2
47.49 h, 97 ppm | 113
47.71 h, 97 ppm | 101
48.03 h, 54 ppm | 88.6
48.27 h, 54 ppm | 72
70.31 h, 97 ppm | 166
70.67 h, 97 ppm | 141
71.68 h, 54 ppm | 124
71.91 h, 54 ppm | 110
95.13 h, 97 ppm | 201
95.58 h, 54 ppm | 177
95.7 h, 97 ppm | 168
96.05 h, 54 ppm | 145
119.2 h, 97 ppm | 224
119.67 h, 97 ppm | 190
119.76 h, 54 ppm | 194
119.83 h, 54 ppm | 164
142.97 h, 97 ppm | 249
143.27 h, 97 ppm | 206
143.82 h, 54 ppm | 178
143.83 h, 54 ppm | 217
167.26 h, 97 ppm | 260
167.56 h, 97 ppm | 217
167.82 h, 54 ppm | 232
168.41 h, 54 ppm | 188
191.33 h, 54 ppm | 199
191.56 h, 97 ppm | 269
191.61 h, 54 ppm | 245
191.66 h, 97 ppm | 224
